Laboratory results: ChEMBL document CHEMBL3414463, “Discovery of potent and selective 8-fluorotriazolopyridine c-Met inhibitors” (J Med Chem, 2015)

How the values were obtained:
Liver microsome [1] = test: Drug level in dog liver microsomes treated with 5-(8-Fluoro-3-(1-(3-(2-methoxyethoxy)quinolin-6-yl)ethyl)-[1,2,4]triazolo[4,3-a]pyridin-6-yl)-3-methylisoxazole assessed as compound formation in presence of NADPH by LC-MS/MS method; assay type: ADME, Canis lupus familiaris
In short: (§1)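 Compound incubated with NADPH in mouse, rat, dog, monkey or human liver microsomes. Metabolites were identified by accurate mass spectrometry and MS/MS, and selected ion chromatograms were used to build metabolite profiles.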

Liver microsome [2] = test: Drug level in human liver microsomes treated with 5-(8-Fluoro-3-(1-(3-(2-methoxyethoxy)quinolin-6-yl)ethyl)-[1,2,4]triazolo[4,3-a]pyridin-6-yl)-3-methylisoxazole assessed as compound formation in presence of NADPH by LC-MS/MS method; assay type: ADME; in short: as §1
Liver microsome [3] = test: Drug level in rat liver microsomes treated with 5-(8-Fluoro-3-(1-(3-(2-methoxyethoxy)quinolin-6-yl)ethyl)-[1,2,4]triazolo[4,3-a]pyridin-6-yl)-3-methylisoxazole assessed as compound formation in presence of NADPH by LC-MS/MS method; assay type: ADME; in short: as §1
[4] = Drug level in monkey liver microsomes treated with 5-(8-Fluoro-3-(1-(3-(2-methoxyethoxy)quinolin-6-yl)ethyl)-[1,2,4]triazolo[4,3-a]pyridin-6-yl)-3-methylisoxazole assessed as compound formation in presence of NADPH by LC-MS/MS method; assay type: ADME, Macaca mulatta; settings: rhesus monkey; in short: as §1
[5] = Drug level in mouse liver microsomes treated with 5-(8-Fluoro-3-(1-(3-(2-methoxyethoxy)quinolin-6-yl)ethyl)-[1,2,4]triazolo[4,3-a]pyridin-6-yl)-3-methylisoxazole assessed as compound formation in presence of NADPH by LC-MS/MS method; assay type: ADME; in short: as §1
[6] = target: T1, Hepatocyte growth factor receptor (Homo sapiens, UniProt P08581); test: Inhibition of recombinant c-Met kinase domain (unknown origin) incubated for 30 mins using gastrin peptide substrate by HTRF assay
[7] = target: T1, Hepatocyte growth factor receptor; test: Inhibition of HGF-stimulated c-Met autophosphorylation in serum starved human PC3 cells pre-incubated for 1 hr followed by human recombinant HGF stimulation for 10 mins by quantitative electrochemiluminescence immunoassay; assay type: cell-based, PC-3
In short: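 Serum-starved PC-3 cells (plated in high-glucose DMEM/10% FBS, then 16 h in low-glucose DMEM with 0.1% BSA) were treated with a 10-point inhibitor dilution for 1 h at 37 °C. Cells were then stimulated with 200 ng/mL recombinant human HGF for 10 min and lysed. Phospho-c-Met was captured with biotinylated anti-c-Met and 4G10 by electrochemiluminescence. IC50, n ≥ 2.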

[8] = Clearance in Sprague-Dawley rat at 0.25 mg/kg, iv; assay type: ADME, organism-based; set-up: dose 0.25 mg/kg, route intravenous; settings: Sprague-Dawley, in vivo
[9] = Volume of distribution at steady state in Sprague-Dawley rat at 0.25 mg/kg, iv; assay type: ADME, organism-based; set-up: dose 0.25 mg/kg, route intravenous; settings: in vivo, read-out: Vdss
In short: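 Male Sprague-Dawley rats were given a single IV dose of 0.25 mg/kg. The vehicle was DMSO, or for some compounds 20% (w/v) hydroxypropyl β-cyclodextrin in water adjusted to pH 3.5 with MSA. NC marks cases where the terminal disposition rate constant could not be characterized for lack of slope.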

[10] = Half life in Sprague-Dawley rat at 0.25 mg/kg, iv; assay type: ADME, organism-based; set-up: dose 0.25 mg/kg, route intravenous; settings: in vivo
[11] = AUC (0 to infinity) in Sprague-Dawley rat at 0.25 mg/kg, iv; assay type: ADME, organism-based, Plasma; set-up: dose 0.25 mg/kg, route intravenous, time infinity; settings: Sprague-Dawley, plasma
[12] = Oral bioavailability in Sprague-Dawley rat at 2 mg/kg; assay type: ADME, organism-based; settings: in vivo
In short: (§2)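 Male Sprague-Dawley rats given 2.0 mg/kg orally in 2% (w/v) hydroxypropylmethylcellulose, 1% (w/v) Tween 80 in water, pH 2.2 (adjusted with HCl or MSA). Some inhibitors instead used 10% (v/v) dimethylacetamide in the same vehicle.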

Liver microsome [13] = test: Unbound clearance rat liver microsomes at 1 uM in presence of NADPH by LC-MS/MS method; assay type: ADME
In short: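 Aliquots were taken at 0, 10, 20, 30 and 40 min, quenched with an equal volume of acetonitrile, centrifuged and analysed by LC/MS/MS.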

Liver microsome [14] = test: Drug metabolism in human liver microsomes assessed as formation of (S)-2-(8-fluoro-6-(3-methylisoxazol-5-yl)-[1,2,4]triazolo[4,3-a]pyridin-3-yl)-2-(3-methoxyquinolin-6-yl)ethanol in presence of NADPH by LC-MS/MS method; assay type: ADME; in short: as §1
[15] = Drug metabolism in monkey liver microsomes assessed as formation of (S)-2-(8-fluoro-6-(3-methylisoxazol-5-yl)-[1,2,4]triazolo[4,3-a]pyridin-3-yl)-2-(3-methoxyquinolin-6-yl)ethanol in presence of NADPH by LC-MS/MS method; assay type: ADME, Macaca mulatta; settings: rhesus monkey; in short: as §1
[16] = Drug metabolism in mouse liver microsomes assessed as formation of (S)-2-(8-fluoro-6-(3-methylisoxazol-5-yl)-[1,2,4]triazolo[4,3-a]pyridin-3-yl)-2-(3-methoxyquinolin-6-yl)ethanol formation in presence of NADPH by LC-MS/MS method; assay type: ADME; in short: as §1
Liver microsome [17] = test: Drug metabolism in dog liver microsomes assessed as formation of (S)-2-(8-fluoro-6-(3-methylisoxazol-5-yl)-[1,2,4]triazolo[4,3-a]pyridin-3-yl)-2-(3-methoxyquinolin-6-yl)ethanol in presence of NADPH by LC-MS/MS method; assay type: ADME, Canis lupus familiaris; in short: as §1
Liver microsome [18] = test: Drug metabolism in rat liver microsomes assessed as formation of (S)-2-(8-fluoro-6-(3-methylisoxazol-5-yl)-[1,2,4]triazolo[4,3-a]pyridin-3-yl)-2-(3-methoxyquinolin-6-yl)ethanol in presence of NADPH by LC-MS/MS method; assay type: ADME; in short: as §1
[19] = Drug metabolism in mouse liver microsomes assessed as formation of (S)-6-(1-(8-fluoro-6-(3-methylisoxazol-5-yl)-[1,2,4]triazolo[4,3-a]pyridin-3-yl)ethyl)quinolin-3-ol in presence of NADPH by LC-MS/MS method; assay type: ADME; in short: as §1
Liver microsome [20] = test: Drug metabolism in rat liver microsomes assessed as formation of (S)-6-(1-(8-fluoro-6-(3-methylisoxazol-5-yl)-[1,2,4]triazolo[4,3-a]pyridin-3-yl)ethyl)quinolin-3-ol in presence of NADPH by LC-MS/MS method; assay type: ADME; in short: as §1
Liver microsome [21] = test: Drug metabolism in dog liver microsomes assessed as formation of (S)-6-(1-(8-fluoro-6-(3-methylisoxazol-5-yl)-[1,2,4]triazolo[4,3-a]pyridin-3-yl)ethyl)quinolin-3-ol in presence of NADPH by LC-MS/MS method; assay type: ADME, Canis lupus familiaris; in short: as §1
[22] = Drug metabolism in mouse liver microsomes assessed as formation of (S)-(5-(8-fluoro-3-(1-(3-methoxyquinolin-6-yl)ethyl)-[1,2,4]triazolo[4,3-a]pyridin-6-yl)isoxazol-3-yl)methanol in presence of NADPH by LC-MS/MS method; assay type: ADME; in short: as §1
Liver microsome [23] = test: Drug metabolism in rat liver microsomes assessed as formation of (S)-(5-(8-fluoro-3-(1-(3-methoxyquinolin-6-yl)ethyl)-[1,2,4]triazolo[4,3-a]pyridin-6-yl)isoxazol-3-yl)methanol in presence of NADPH by LC-MS/MS method; assay type: ADME; in short: as §1
Liver microsome [24] = test: Drug metabolism in dog liver microsomes assessed as formation of (S)-(5-(8-fluoro-3-(1-(3-methoxyquinolin-6-yl)ethyl)-[1,2,4]triazolo[4,3-a]pyridin-6-yl)isoxazol-3-yl)methanol in presence of NADPH by LC-MS/MS method; assay type: ADME, Canis lupus familiaris; in short: as §1
[25] = Drug metabolism in mouse liver microsomes assessed as metabolite M3 formation in presence of NADPH by LC-MS/MS method; assay type: ADME; in short: as §1
Liver microsome [26] = test: Drug metabolism in rat liver microsomes assessed as metabolite M3 formation in presence of NADPH by LC-MS/MS method; assay type: ADME; in short: as §1
Liver microsome [27] = test: Drug metabolism in dog liver microsomes assessed as metabolite M3 in presence of NADPH by LC-MS/MS method; assay type: ADME, Canis lupus familiaris; in short: as §1
Liver microsome [28] = test: Stability in human liver microsomes assessed as compound turnover rate; assay type: ADME
Liver microsome [29] = test: Stability in rat liver microsomes assessed as compound turnover rate; assay type: ADME
Cytochrome P450 2D6 = Cytochrome P450 2D6 (Homo sapiens, UniProt P10635); test: Inhibition of CYP2D6 (unknown origin); assay type: ADME
Cytochrome P450 3A4 = Cytochrome P450 3A4 (Homo sapiens, UniProt P08684); test: Inhibition of CYP3A4 (unknown origin); assay type: ADME
[30] = AUC (0 to infinity) in Sprague-Dawley rat at 2 mg/kg, po; assay type: ADME, organism-based; set-up: time infinity, dose 2 mg/kg, route oral; settings: plasma; in short: as §2
Liver microsome [31] = test: Drug level in human liver microsomes treated with 5-(8-Fluoro-3-(1-(3-methoxyquinolin-6-yl)ethyl)[1,2,4]-triazolo[4,3-a]pyridin-6-yl)-3-methylisoxazole assessed as compound formation in presence of NADPH by LC-MS/MS method; assay type: ADME; in short: as §1
[32] = Drug level in monkey liver microsomes treated with 5-(8-Fluoro-3-(1-(3-methoxyquinolin-6-yl)ethyl)[1,2,4]-triazolo[4,3-a]pyridin-6-yl)-3-methylisoxazole assessed as compound formation in presence of NADPH by LC-MS/MS method; assay type: ADME, Macaca mulatta; settings: rhesus monkey; in short: as §1
[33] = Drug level in mouse liver microsomes treated with 5-(8-Fluoro-3-(1-(3-methoxyquinolin-6-yl)ethyl)[1,2,4]-triazolo[4,3-a]pyridin-6-yl)-3-methylisoxazole assessed as compound formation in presence of NADPH by LC-MS/MS method; assay type: ADME; in short: as §1
Liver microsome [34] = test: Drug level in rat liver microsomes treated with 5-(8-Fluoro-3-(1-(3-methoxyquinolin-6-yl)ethyl)[1,2,4]-triazolo[4,3-a]pyridin-6-yl)-3-methylisoxazole assessed as compound formation in presence of NADPH by LC-MS/MS method; assay type: ADME; in short: as §1
Liver microsome [35] = test: Drug level in dog liver microsomes treated with 5-(8-Fluoro-3-(1-(3-methoxyquinolin-6-yl)ethyl)[1,2,4]-triazolo[4,3-a]pyridin-6-yl)-3-methylisoxazole assessed as compound formation in presence of NADPH by LC-MS/MS method; assay type: ADME, Canis lupus familiaris; in short: as §1

T1 sequence (P08581 whole entry, the tested form may be a part): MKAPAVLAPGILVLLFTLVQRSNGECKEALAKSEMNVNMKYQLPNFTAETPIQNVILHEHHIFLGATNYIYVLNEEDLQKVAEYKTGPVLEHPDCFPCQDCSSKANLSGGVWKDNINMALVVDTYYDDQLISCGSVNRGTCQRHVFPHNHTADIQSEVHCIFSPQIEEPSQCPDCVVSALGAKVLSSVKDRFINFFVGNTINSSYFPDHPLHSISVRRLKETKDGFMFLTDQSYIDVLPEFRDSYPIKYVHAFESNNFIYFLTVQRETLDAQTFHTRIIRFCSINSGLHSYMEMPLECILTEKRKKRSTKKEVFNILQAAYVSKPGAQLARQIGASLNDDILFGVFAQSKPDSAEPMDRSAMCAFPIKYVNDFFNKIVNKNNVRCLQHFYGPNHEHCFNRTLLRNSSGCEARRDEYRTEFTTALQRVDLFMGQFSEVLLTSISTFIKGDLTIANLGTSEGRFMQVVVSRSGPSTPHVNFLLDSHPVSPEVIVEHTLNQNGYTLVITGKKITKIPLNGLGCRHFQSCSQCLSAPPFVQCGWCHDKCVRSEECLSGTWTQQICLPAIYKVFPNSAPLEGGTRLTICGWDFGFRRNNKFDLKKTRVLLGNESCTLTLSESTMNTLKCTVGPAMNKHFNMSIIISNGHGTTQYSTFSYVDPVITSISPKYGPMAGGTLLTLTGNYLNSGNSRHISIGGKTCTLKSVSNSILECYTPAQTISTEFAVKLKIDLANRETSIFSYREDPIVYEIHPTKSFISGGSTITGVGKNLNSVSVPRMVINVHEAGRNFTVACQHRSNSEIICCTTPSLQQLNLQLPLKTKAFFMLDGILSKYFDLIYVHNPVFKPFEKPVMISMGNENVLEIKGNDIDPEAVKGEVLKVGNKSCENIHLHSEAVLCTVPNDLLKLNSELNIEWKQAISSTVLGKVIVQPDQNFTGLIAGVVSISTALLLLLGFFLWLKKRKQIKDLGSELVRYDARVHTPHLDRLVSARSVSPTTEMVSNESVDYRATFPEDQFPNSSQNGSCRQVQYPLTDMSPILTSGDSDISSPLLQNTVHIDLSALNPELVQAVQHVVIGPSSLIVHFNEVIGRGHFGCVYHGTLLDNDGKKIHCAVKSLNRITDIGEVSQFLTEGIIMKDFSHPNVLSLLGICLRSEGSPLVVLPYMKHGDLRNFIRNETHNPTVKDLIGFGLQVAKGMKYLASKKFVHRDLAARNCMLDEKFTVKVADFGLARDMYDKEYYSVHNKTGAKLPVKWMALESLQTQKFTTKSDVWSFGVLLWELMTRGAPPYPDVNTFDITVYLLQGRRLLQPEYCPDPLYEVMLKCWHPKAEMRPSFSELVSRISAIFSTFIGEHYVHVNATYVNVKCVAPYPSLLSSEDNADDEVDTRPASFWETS
Chain of Cytochrome P450 2D6 (P10635 whole entry): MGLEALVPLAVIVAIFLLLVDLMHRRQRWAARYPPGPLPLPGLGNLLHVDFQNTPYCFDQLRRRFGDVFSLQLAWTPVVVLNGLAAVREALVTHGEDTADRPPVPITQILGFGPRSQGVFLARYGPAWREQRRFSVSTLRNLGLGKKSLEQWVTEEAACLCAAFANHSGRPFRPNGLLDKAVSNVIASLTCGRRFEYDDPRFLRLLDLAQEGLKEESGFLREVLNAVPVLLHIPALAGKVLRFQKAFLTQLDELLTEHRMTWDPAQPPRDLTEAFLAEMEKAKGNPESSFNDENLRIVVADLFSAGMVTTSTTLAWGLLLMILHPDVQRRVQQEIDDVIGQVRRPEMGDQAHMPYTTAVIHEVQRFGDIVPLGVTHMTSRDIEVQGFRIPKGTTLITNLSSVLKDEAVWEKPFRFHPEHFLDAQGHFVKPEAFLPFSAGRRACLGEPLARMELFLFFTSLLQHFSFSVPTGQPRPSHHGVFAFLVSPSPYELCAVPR
Chain of Cytochrome P450 3A4 (P08684 whole entry): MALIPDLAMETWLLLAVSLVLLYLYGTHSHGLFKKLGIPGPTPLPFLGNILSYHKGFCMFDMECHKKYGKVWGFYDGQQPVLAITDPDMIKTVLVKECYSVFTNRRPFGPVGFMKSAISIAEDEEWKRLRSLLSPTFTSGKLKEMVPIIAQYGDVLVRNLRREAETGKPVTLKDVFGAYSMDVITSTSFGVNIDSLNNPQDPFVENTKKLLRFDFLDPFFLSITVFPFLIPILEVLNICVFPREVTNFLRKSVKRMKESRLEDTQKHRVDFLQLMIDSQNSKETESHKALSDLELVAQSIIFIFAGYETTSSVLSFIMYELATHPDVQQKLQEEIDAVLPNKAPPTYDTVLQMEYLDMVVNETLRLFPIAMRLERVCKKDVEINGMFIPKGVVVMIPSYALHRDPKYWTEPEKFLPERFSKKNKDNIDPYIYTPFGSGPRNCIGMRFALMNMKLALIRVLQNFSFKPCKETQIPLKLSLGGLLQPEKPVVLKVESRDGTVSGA

Structure (SMILES): Cc1cc(-c2cc(F)c3nnc([C@@H](C)c4ccc5ncc(OCC(=O)O)cc5c4)n3c2)on1
- Drug metabolism (Liver microsome [1]): metabolite_detected
- Drug metabolism (Liver microsome [2]): metabolite_detected
- Drug metabolism (Liver microsome [3]): metabolite_detected
- Drug metabolism [4]: metabolite_detected
- Drug metabolism [5]: metabolite_detected

Structure (SMILES): Cc1cc(-c2cc(F)c3nnc([C@@H](C)c4ccc5ncc(OCCO)cc5c4)n3c2)on1
- Drug metabolism (Liver microsome [1]): metabolite_detected
- Drug metabolism (Liver microsome [2]): metabolite_detected
- Drug metabolism (Liver microsome [3]): metabolite_detected
- Drug metabolism [4]: metabolite_detected
- Drug metabolism [5]: metabolite_detected

Structure (SMILES): COc1cnc2ccc([C@H](C)c3nnc4c(F)cc(-c5cc(C)no5)cn34)cc2c1
- IC50 [6]: 2 nM
- IC50 [7]: 6 nM
- clearance [8]: 1.5 mL/min/kg
- Vd [9]: 0.18 L/kg
- half-life [10]: 150 min
- AUC(0-inf) [11]: 9 µM·h
- bioavailability [12]: 42%
- CL free (Liver microsome [13]): 14 L/h/kg
- Drug metabolism (Liver microsome [14]): metabolite_detected
- Drug metabolism [15]: metabolite_detected
- Drug metabolism [16]: metabolite_notdetected
- Drug metabolism (Liver microsome [17]): metabolite_notdetected
- Drug metabolism (Liver microsome [18]): metabolite_notdetected
- Drug metabolism [19]: metabolite_detected
- Drug metabolism (Liver microsome [20]): metabolite_detected
- Drug metabolism (Liver microsome [21]): metabolite_detected
- Drug metabolism [22]: metabolite_detected
- Drug metabolism (Liver microsome [23]): metabolite_detected
- Drug metabolism (Liver microsome [24]): metabolite_detected
- Drug metabolism [25]: metabolite_detected
- Drug metabolism (Liver microsome [26]): metabolite_detected
- Drug metabolism (Liver microsome [27]): metabolite_detected

Structure (SMILES): COc1cnc2ccc(C(F)(F)c3nnc4c(F)cc(-c5cnn(C)c5)cn34)cc2c1
- IC50 [6]: 12 nM
- IC50 [7]: 13 nM
- Stability (Liver microsome [28]): Stable
- Stability (Liver microsome [29]): Stable
- inhibition (INH) (Cytochrome P450 2D6): Not Active
- inhibition (INH) (Cytochrome P450 3A4): Not Active
- AUC(0-inf) [30]: > 386 µM·h

Structure (SMILES): COc1cnc2ccc([C@H](CO)c3nnc4c(F)cc(-c5cc(C)no5)cn34)cc2c1
- Drug metabolism (Liver microsome [31]): metabolite_detected
- Drug metabolism [32]: metabolite_detected

Structure (SMILES): Cc1cc(-c2cc(F)c3nnc([C@@H](C)c4ccc5ncc(O)cc5c4)n3c2)on1
- Drug metabolism [33]: metabolite_detected
- Drug metabolism (Liver microsome [34]): metabolite_detected
- Drug metabolism (Liver microsome [35]): metabolite_detected
